Measurements taken from ChEMBL document CHEMBL2157969, “Chalcone inhibitors of the NorA efflux pump in Staphylococcus aureus whole cells and enriched everted membrane vesicles” (Bioorg Med Chem, 2012).
Activity calls are given as the source filed them. The calls are words filed in the database; no cut-off is given here.

Columns and labels:
Escherichia coli [1] = experiment: Inhibition of Hoechst 33342 dye in norA-deficient Escherichia coli DH10B expressing pTrc99A at 2 ug/mL by spectrofluorometer analysis; assay type: functional, organism-based; conditions: K-12 DH10B
Outline: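 Everted membrane vesicles were made from overnight E. coli DH10B carrying pTrcHis2C-norA or control pTrc99A. PMSF (0.1 mM final) was added before French press and DNase (0.1 mg/mL final) to the lysate. Vesicles were diluted to 80 µg protein/mL in 50 mM potassium HEPES, 8.5 mM NaCl, 2 mM MgCl2, pH 7.2. Hoechst 33342 was added, then Mg2+-ATP after the signal stabilised (~30 s). Inhibitor was added at 150–160 s. Fluorescence ex 355/em 457 nm over 300 s.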

Staphylococcus aureus [2] = experiment: Antibacterial activity against Staphylococcus aureus ATCC 29213 […] at 0.2 to 25 ug/ml after 20 hrs by microdilution method; assay type: functional, organism-based
Outline: (§1)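 Broth microdilution in Mueller Hinton broth II with an inoculum of 5 × 10⁵ cfu/mL, incubated 20 h at 35 °C. MIC is the lowest concentration with no visible growth. Controls were bacteria with DMSO at up to about 1%, and ciprofloxacin. Run to CLSI/EUCAST guidelines in duplicate or more.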

[3] = target: T1, Quinolone resistance protein NorA (Staphylococcus aureus) (UniProt P0A0J7); experiment: Inhibition of norA-mediated ethidium bromide efflux in methicillin-resistant Staphylococcus aureus SA-1199B at 20 ug/ml by spectrofluorometric analysis
T1 sequence (whole entry): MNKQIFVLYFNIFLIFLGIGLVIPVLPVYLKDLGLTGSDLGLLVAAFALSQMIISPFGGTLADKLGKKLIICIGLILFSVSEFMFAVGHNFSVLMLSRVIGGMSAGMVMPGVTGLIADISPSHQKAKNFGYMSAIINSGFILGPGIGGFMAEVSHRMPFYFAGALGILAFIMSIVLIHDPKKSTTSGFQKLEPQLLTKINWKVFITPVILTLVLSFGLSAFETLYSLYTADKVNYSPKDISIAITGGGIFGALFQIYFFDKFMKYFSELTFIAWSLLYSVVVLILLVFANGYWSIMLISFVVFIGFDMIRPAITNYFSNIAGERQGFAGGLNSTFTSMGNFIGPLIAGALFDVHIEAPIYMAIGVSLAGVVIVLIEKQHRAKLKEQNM
Outline: (§2)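 Ethidium bromide efflux from S. aureus cells in MHB II, compounds dissolved in DMSO. Reserpine 20 µg/mL as positive control and 1% DMSO as negative control; background taken from a resuspended pellet in clean medium. Fluorescence read at ex 530/em 600 nm in duplicate; mean given as percent reduction of efflux versus control.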

[4] = target: T1, Quinolone resistance protein NorA (Staphylococcus aureus); experiment: Inhibition of norA-mediated ethidium bromide efflux in methicillin-resistant Staphylococcus aureus SA-1199B at 2.5 ug/ml by spectrofluorometric analysis
Outline: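 Whole-cell efflux assay, strain grown in Mueller Hinton II broth; compounds dissolved in DMSO, 1% DMSO in MHB II as negative control, reserpine as positive control. Background read from a pellet resuspended in clean MHB II. Fluorescence read in duplicate at ex 530 nm / em 600 nm; the mean is reported as percent reduction of efflux versus control.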

[5] = target: T1, Quinolone resistance protein NorA (Staphylococcus aureus); experiment: Inhibition of norA-mediated ethidium bromide efflux in methicillin-resistant Staphylococcus aureus SA-1199B at 5 ug/ml by spectrofluorometric analysis; outline: as §2
[6] = target: T1, Quinolone resistance protein NorA (Staphylococcus aureus); experiment: Inhibition of norA-mediated ethidium bromide efflux in methicillin-resistant Staphylococcus aureus SA-1199B at 10 ug/ml by spectrofluorometric analysis; outline: as §2
[7] = target: T1, Quinolone resistance protein NorA (Staphylococcus aureus); experiment: Inhibition of norA in Staphylococcus aureus SA-1199B overexpressing norA assessed as fold reduction in ciprofloxacin MIC at 25 ug/mL by checkerboard assay
Staphylococcus aureus [8] = experiment: Antibacterial activity against Staphylococcus aureus SA-1199B overexpressing norA at 0.2 to 25 ug/ml after 20 hrs by microdilution method; assay type: functional, organism-based; outline: as §1
[9] = target: T2, Quinolone resistance protein NorA (Staphylococcus aureus, UniProt P0A0J7); experiment: Inhibition of norA-mediated ethidium bromide efflux in methicillin-resistant Staphylococcus aureus SA-1199B by spectrofluorometric analysis; outline: as §2
T2 sequence (P0A0J7 whole entry): T1 sequence (whole entry)

[10] = target: T1, Quinolone resistance protein NorA (Staphylococcus aureus); experiment: Inhibition of norA in Staphylococcus aureus ATCC 29213 assessed as fold reduction in ciprofloxacin MIC at 12.5 ug/mL by checkerboard assay
[11] = target: T1, Quinolone resistance protein NorA (Staphylococcus aureus); experiment: Inhibition of norA in Staphylococcus aureus SA-1199B overexpressing norA assessed as fold reduction in ciprofloxacin MIC by checkerboard assay
Outline: (§3)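 Checkerboard in MHB with twofold serial dilutions: ciprofloxacin 0.05–12.5 µg/mL against inhibitor 0.2–25 µg/mL. Inoculum 5 × 10⁵ cfu/mL, 20 h at 35 °C, visual MIC read-out. Fold reduction of ciprofloxacin MIC recorded at the inhibitor concentration giving it. FIC index is the sum of both drugs' FICs; ≤0.5 counts as synergy.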

[12] = target: T1, Quinolone resistance protein NorA (Staphylococcus aureus); conditions: SA-1199B
[13] = target: T1, Quinolone resistance protein NorA (Staphylococcus aureus); experiment: Inhibition of norA in Staphylococcus aureus SA-1199B overexpressing norA assessed as fold reduction in ciprofloxacin MIC by checkerboard assay
Escherichia coli [14] = experiment: Inhibition of acridine orange efflux in norA-deficient Escherichia coli DH10B expressing pTrc99A at 2 ug/mL by spectrofluorometer analysis; assay type: functional, organism-based; conditions: K-12 DH10B
Outline: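 Proton gradient was read with acridine orange (500 nM final) in NorA-enriched or pTrc99A control everted E. coli DH10B vesicles. Buffer: 50 mM potassium HEPES, 8.5 mM NaCl, 2 mM MgCl2, pH 7.2. Vesicles were energised with Mg2+-ATP. Valinomycin and nigericin dissipated the gradients, and norfloxacin was given at 10 µM. Fluorescence ex 494/em 530 nm.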

[15] = target: T1, Quinolone resistance protein NorA (Staphylococcus aureus); experiment: Inhibition of norA in Staphylococcus aureus SA-1199B overexpressing norA assessed as fold reduction in ciprofloxacin MIC at 12.5 ug/mL by checkerboard assay; outline: as §3
[16] = target: T1, Quinolone resistance protein NorA (Staphylococcus aureus); conditions: ATCC 29213
[17] = target: T1, Quinolone resistance protein NorA (Staphylococcus aureus); experiment: Inhibition of norA in Staphylococcus aureus ATCC […] assessed as fold reduction in ciprofloxacin MIC at 25 ug/mL by checkerboard assay

Structure (SMILES)	inhibition (Escherichia coli [1])	Activity (Staphylococcus aureus [2])	inhibition [3] [%]	inhibition [4] [%]	inhibition [5] [%]	inhibition [6] [%]	Activity (Staphylococcus aureus [8])	IC50 [9] [µM]	further results
CN(C)CCOc1ccc(C(=O)/C=C/c2cccc(F)c2)cc1	inactive	–	–	–	–	–	–	–	–
CN(C)CCOc1ccc(C(=O)/C=C/c2ccc(N(C)C)cc2)cc1	inactive	inactive	98.7	48	96.5	97.4	inactive	7.7	fractional inhibitory concentration index (FICI) [7]: inactive; fractional inhibitory concentration index (FICI) [10]: 0.5
COc1ccc(CCN(C)CCCC(C#N)(c2ccc(OC)c(OC)c2)C(C)C)cc1OC (configuration not stated)	inactive	–	–	–	–	–	–	–	–
COc1cc(OC)c(/C=C/C(=O)c2ccc(O)cc2)c(OC)c1	inactive	–	–	–	–	–	–	–	–
COc1cc(O)cc(C)c1/C=C/C(=O)c1ccc(O)cc1	inactive	inactive	91.7	36.6	63.7	84.3	inactive	13.4	inhibition [11]: Dose-dependent effect; FICI [12]: 0.25; inhibition [13]: Dose-dependent effect; fractional inhibitory concentration index (FICI) [10]: 0.25; inhibition (Escherichia coli [14]): inactive
COc1cccc(/C=C/C(=O)c2ccc(O)cc2)c1OC	inactive	inactive	90.8	11.7	38	73.3	inactive	24.3	fractional inhibitory concentration index (FICI) [15]: 0.25; FICI [16]: 0.25
COc1ccc(/C=C/C(=O)c2ccc(O)cc2)cc1OC	inactive	inactive	87.9	14	38.3	64.3	inactive	26.5	fractional inhibitory concentration index (FICI) [17]: 0.25; fractional inhibitory concentration index (FICI) [7]: 0.25
COC(=O)[C@H]1[C@H]2C[C@@H]3c4[nH]c5cc(OC)ccc5c4CCN3C[C@H]2C[C@@H](OC(=O)c2cc(OC)c(OC)c(OC)c2)[C@@H]1OC [RESERPINE]	–	–	–	30	48.1	71.8	–	8.2	FICI [12]: 0.25; FICI [16]: 0.25
COc1ccc(/C=C/C(=O)c2ccccc2OC)c(OC)c1	inactive	–	–	–	–	–	–	–	–
CN(C)CCOc1ccc(C(=O)/C=C/c2ccccc2)cc1	inactive	inactive	83.6	21.8	36.1	56.9	inactive	28.4	fractional inhibitory concentration index (FICI) [17]: > 0.5; fractional inhibitory concentration index (FICI) [7]: > 0.5
COc1ccc(/C=C/C(=O)c2ccc(O)cc2)c(OC)c1	inactive	inactive	89.6	17.3	24.1	62.7	inactive	29.1	fractional inhibitory concentration index (FICI) [15]: 0.25; FICI [16]: 0.25
COc1ccc(C(=O)/C=C/c2cccc(OCCN(C)C)c2)c(OC)c1OC	inactive	–	–	–	–	–	–	–	inhibition (Escherichia coli [14]): Active
COc1ccc(C(=O)/C=C/c2cccc(N(C)C)c2)c(OC)c1OC	inactive	–	–	–	–	–	–	–	–
CN(C)CCOc1ccc(C(=O)/C=C/c2ccccc2F)cc1	inactive	inactive	97	33.7	48.5	70.3	inactive	18.1	fractional inhibitory concentration index (FICI) [17]: > 1; fractional inhibitory concentration index (FICI) [7]: 0.25
CN(C)CCOc1ccc(C(=O)/C=C/c2ccc(C#N)cc2)cc1	inactive	–	–	–	–	–	–	–	–
C=CCOc1ccc(C(=O)/C=C/c2cccc(OC)c2OC)cc1	inactive	–	–	–	–	–	–	–	–
CN(C)CCOc1ccc(C(=O)/C=C/c2ccc(F)cc2)cc1	inactive	–	–	–	–	–	–	–	–
COc1cc(/C=C/C(=O)c2ccc(OC)c(OC)c2OC)cc(OC)c1	inactive	–	–	–	–	–	–	–	–
C[C@@H]1O[C@@H](Oc2c(-c3ccc(O)cc3)oc3cc(O)cc(O)c3c2=O)[C@H](OC(=O)/C=C/c2ccc(O)cc2)[C@H](O)[C@H]1OC(=O)/C=C/c1ccc(O)cc1	inactive	–	–	–	–	–	–	–	–
COc1ccc(OC)c(/C=C/C(=O)c2ccc(O)cc2)c1	inactive	inactive	91	23.3	56.6	82.7	inactive	15	fractional inhibitory concentration index (FICI) [15]: 0.25; fractional inhibitory concentration index (FICI) [10]: 0.25
COc1cc(/C=C/C(=O)c2cccc(OC(=O)c3ccccc3)c2)cc(OC)c1	inactive	–	–	–	–	–	–	–	–
